SMILES strings stand for the structures. The source made the active and inactive calls. No rule for the calls is given here.

Serine hydrolase RBBP9 (Homo sapiens), sequence (O75884 whole entry, looked up): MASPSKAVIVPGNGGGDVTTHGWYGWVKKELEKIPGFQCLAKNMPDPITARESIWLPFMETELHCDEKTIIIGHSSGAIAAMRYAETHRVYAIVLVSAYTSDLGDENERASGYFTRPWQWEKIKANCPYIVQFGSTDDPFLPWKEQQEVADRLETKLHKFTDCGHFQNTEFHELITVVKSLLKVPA

The assay deals with Serine hydrolase RBBP9 (Homo sapiens) (UniProt O75884). The assay can be described thus: RBBP9 serine hydrolase inhibitors, late-stage follow-up, orthogonal assay, biochemical, gel-based ABPP, FP-rhodamine, powder samples (AID 2269). Particulars: recombinant RBBP9, gel-based ABPP, FP-rhodamine labeling; at 20 µM; stronger effect = higher value. An outline of the steps:
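material = recombinant RBBP9 | probe or stimulus = FP-rhodamine probe, 75 nM final | dosing = single compound concentration per test | times = compound preincubation with enzyme 30 min at 25 °C, probe labeling 45 min | measured by = in-gel fluorescence after SDS-PAGE | measure = percent inhibition from band density | controls = DMSO vehicle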
As to `C/C(=N\OC(=O)c1ccccc1O)c1cccs1`, the inhibition (usually the share of the control response that was lost under treatment) is 0% (inactive).
On to `COc1ccc(C(=O)ON=C2C(C)=CC(=O)C=C2C)cc1`, for which the inhibition was 48% (inactive).
For the compound `C/C(=N\OC(=O)c1ccc(-c2ccccc2)cc1)c1nccs1`, the inhibition is 4% (inactive).
Take `CC(=O)O/N=C(\C)c1nccs1`: the inhibition was 0% (inactive).
The result for `N/C(Cc1ccc(Cl)cc1)=N\OC(=O)C1CCCCC1` reads 0% (inactive); that for `CC(=NOC(=O)c1c(-c2ccccc2Cl)noc1C)c1nccs1`, 17% (inactive).
The result for `C/C(=N\OC(=O)c1ccccc1)c1nccs1` reads 62%; that for `C/C(=N\OC(=O)c1ccc([N+](=O)[O-])cc1)c1nccs1`, 15% (inactive).
The result for `C/C(=N\OC(=O)c1ccc(I)cc1)c1nccs1` reads 66%.
Turning to `C/C(=N\OC(=O)N1CCCCC1)c1nccs1`, the inhibition is 0% (inactive).
As to `COc1ccc(C(=O)O/N=C2\C=C(C)C(=O)C=C2C)cc1`, the inhibition was 76%.
With `N/C(Cc1cccs1)=N\OC(=O)C12CC3CC(CC(C3)C1)C2`, the inhibition is 6% (inactive).
The result for `C/C(=N\OC(=O)c1ccccc1F)c1nccs1` reads 64%.
For `CC(=NOC(=O)c1cn(-c2ccccc2)nc1-c1ccc(Cl)cc1)c1ccccc1`, the inhibition was 10% (inactive).
The result for `C/C(=N\OC(=O)c1c(F)cccc1F)c1nccs1` reads 66%; that for `NC(=O)C(=NOC(=O)c1ccccc1Cl)c1nc(-c2ccc(Br)cc2)cs1`, 0% (inactive).
The result for `C/C(=N\OC(=O)c1cccc(C(F)(F)F)c1)c1nccs1` reads 46% (inactive).
The result for `C/C(=N\OC(=O)c1cccc(Cl)c1)c1nccs1` reads 63%; that for `CC(C)=NOC(=O)c1cn(-c2ccccc2)nc1-c1cccs1`, 0% (inactive); that for `CC(=NOC(=O)c1ccc(S(=O)(=O)N2CCOCC2)cc1)c1cc2ccccc2o1`, 15% (inactive).
Take `C/C(=N\OC(=O)C1CCCCC1)c1nccs1`: the inhibition was 91%.
The result for `CC(=NOC(=O)c1ccc(-c2cc(Cl)ccc2Cl)o1)c1ccccc1` reads 0% (inactive).
For `CC(=O)ON=C(C)c1cc(C(C)(C)C)cc2c1CCC2(C)C`, the inhibition was 0% (inactive).
The result for `C/C(=N\OC(=O)c1ccc(F)cc1)c1nccs1` reads 76%; that for `COc1ccc(C(=O)O/N=C(\C)c2nccs2)cc1`, 60%.
Regarding `CC1=CC(=NOC(=O)/C=C/c2ccccc2)C=C(C)C1=O`, the inhibition is 78%.
The result for `C/C(=N\OC(=O)c1ccc(Cl)cc1)c1nccs1` reads 78%.
The result for `C#CCCC(=O)O/N=C(\C)c1nccs1` reads 42% (inactive); that for `NC(=NOC(=O)C1CCCCC1)c1cccc([N+](=O)[O-])c1`, 5% (inactive).
Regarding `CC(=NOC(=O)c1ccc(-c2ccccc2)cc1)c1cccs1`, the inhibition was 0% (inactive).
The result for `C/C(=N\OC(=O)c1ccccc1Cl)c1ccc(Br)cc1` reads 0% (inactive); that for `C/C(=N\OC(=O)c1c(-c2c(F)cccc2Cl)noc1C)c1nccs1`, 14% (inactive); that for `CC(C)=NOC(=O)c1cn(-c2ccccc2)nc1-c1ccc(F)cc1`, 0% (inactive).
Regarding `NC(=O)C(=NOC(=O)c1ccccc1)c1nc(-c2ccc(Cl)cc2)cs1`, the inhibition is 57%.
The result for `C/C(=N\OC(=O)/C=C/c1ccccc1)c1nccs1` reads 42% (inactive).
The result for `COc1ccc(/C(N)=N/OC(=O)C23CC4CC(CC(C4)C2)C3)cc1OC` reads 28% (inactive); that for `COc1ccc(C(=O)ON=C2C=C(C)C(=O)C(C)=C2)cc1`, 93%.

(Values after PubChem BioAssay AID2269 (The Scripps Research Institute Molecular Screening Center, 2010).)
